Screening results deposited in PubChem BioAssay by Johns Hopkins Ion Channel Center.
hERG protect: hERG rescue from dofetilide block, primary screen, cell-based, CHO-hERG, FluxOR thallium flux, dofetilide IC70; Voltage-gated inwardly rectifying potassium channel KCNH2 (Homo sapiens), Q12809; dofetilide IC70 present; activation (rescue from dofetilide block), less the hit threshold, % at 10 µM; 310,000 compounds, 0.51% hits; AID 1511, 2009;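 active means activation above the mean of controls blocked by dofetilide plus 5 SD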;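 further: thallium influx through hERG after potassium depolarization seen as dye fluorescence rise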
KCNQ1 inh: inhibitors of human KCNQ1 channel, primary screen, cell-based, thallium flux, high-throughput | Potassium voltage-gated channel subfamily KQT member 1 (Homo sapiens), P51787 | CHO-K1 KCNQ1, FluxOR thallium flux fluorescence; stronger effect = higher value | B-score at 10 µM | 310,000 compounds, 1.3% hits;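 active means compounds whose thallium flux B-score, printed positive for inhibition, exceeds three library SD while starting fluorescence stays within three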;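 further: channel opened by potassium depolarization with thallium stimulus after 20 min compound exposure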
Target sequence (P51787 whole entry, looked up): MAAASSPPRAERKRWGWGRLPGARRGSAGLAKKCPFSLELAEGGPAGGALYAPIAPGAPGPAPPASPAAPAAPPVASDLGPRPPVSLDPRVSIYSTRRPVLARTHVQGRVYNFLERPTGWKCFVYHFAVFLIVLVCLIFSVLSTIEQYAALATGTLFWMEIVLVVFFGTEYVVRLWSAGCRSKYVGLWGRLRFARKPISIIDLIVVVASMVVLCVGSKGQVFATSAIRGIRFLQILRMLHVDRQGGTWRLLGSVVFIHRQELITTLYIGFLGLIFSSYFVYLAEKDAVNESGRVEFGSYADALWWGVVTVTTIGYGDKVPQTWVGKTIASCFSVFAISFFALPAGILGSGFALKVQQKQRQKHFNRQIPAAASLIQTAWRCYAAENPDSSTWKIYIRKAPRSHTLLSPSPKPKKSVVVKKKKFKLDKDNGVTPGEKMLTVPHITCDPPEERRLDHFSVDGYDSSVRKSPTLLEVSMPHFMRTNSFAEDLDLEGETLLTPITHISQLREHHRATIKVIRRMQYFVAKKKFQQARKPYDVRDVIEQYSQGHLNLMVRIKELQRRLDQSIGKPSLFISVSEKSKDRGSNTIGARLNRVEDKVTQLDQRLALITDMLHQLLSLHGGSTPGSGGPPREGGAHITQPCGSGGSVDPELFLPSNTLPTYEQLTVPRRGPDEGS
KCNQ1 pot: potentiators or activators of KCNQ1 channel, primary screen, cell-based, thallium flux, high-throughput; B-score at 10 µM; 310,000 compounds, 0.35% hits; CHO-K1 KCNQ1, thallium flux FluxOR fluorescence; stronger effect = higher value; AID 2648, 2010;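 active means fluorescence ratio B-score, a plate-corrected score, at least three library SD, with initial intensity B-score within 5 SD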
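Material: CHO-K1 cells stably expressing KCNQ1. Medium: assay buffer for compound exposure, DMSO matched across wells. Reagent: K+/Tl+ depolarizing stimulus. Compound dosing: single-concentration screen. Times: 37 °C overnight plating, 90-min dark dye load, 20-min compound pretreatment. Technique: FluxOR Tl+ flux fluorescence.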
KCNK3 block: human KCNK3 channel inhibitors, primary screen, CHO cells, FluxOR thallium flux, B-score; FluxOR fluorescence; stronger effect = lower value; Potassium channel subfamily K member 3 (Homo sapiens), O14649; 340,000 compounds, 0.84% hits; B-score at 10 µM;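 active means B-score under library mean minus 4 SD, starting fluorescence ratio at most library mean plus 5 SD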;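 further: more negative B-score means stronger inhibition of thallium flux through KCNK3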
KCNK9 block: KCNK9 potassium channel inhibitors, primary screen, HEK293 cells, thallium flux; Potassium channel subfamily K member 9 (Homo sapiens), Q9NPC2; FluxOR thallium flux fluorescence; stronger effect = lower value; B-score at 10 µM; 310,000 compounds, 1.2% hits;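 active means ratio B-score over 3 SD below the library mean, with starting fluorescence within 5 SD of its mean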;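 further: negative B-score means less thallium flux so channel inhibition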
Kir21 inh: inhibitors of mouse Kir2.1 inward-rectifier potassium channel; HEK293-Kir2.1, FluxOR thallium flux fluorescence; stronger effect = lower value; B-score at 10 µM; 310,000 compounds, 0.85% hits;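 active means fluorescence ratio B-score at or below minus 3 SD of library scores, with starting-brightness B-score within 2 SD, cut at about -4.2 in these data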;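 further: channel flux triggered by added potassium and thallium sulfate stimulus; B-score of peak minus minimum fluorescence over baseline after thallium stimulus; more negative B-score means stronger Kir2.1 block with less thallium influx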
* = called active by the depositor. Only some compounds are listed: those with a hit (about 3.7% of all), similar ones and a draw of the others.

For COc1ccc(Cc2n[nH]c(=S)n2Cc2ccccc2)cc1Cl the results were hERG protect -5, KCNQ1 inh inactive, KCNQ1 pot inactive, KCNK3 block inactive, KCNK9 block inactive and Kir21 inh -5*.
Screening CC(C(=O)NCc1ccco1)n1ccc2cc(S(=O)(=O)N3CCCCC3)ccc21 (centres undefined) returned hERG protect -8, KCNQ1 inh inactive, KCNQ1 pot inactive, KCNK3 block inactive, KCNK9 block inactive and Kir21 inh -0.96.
`O=C(Nc1cccc(Cl)c1N1CCCC1)c1cccc(-c2cc3ccccc3oc2=O)c1` gave hERG protect -8, KCNQ1 inh inactive, KCNQ1 pot inactive, KCNK3 block inactive, KCNK9 block -7.1* and Kir21 inh -1.8.
For CCCn1c(SCC(=O)N2CCN(C(C)=O)CC2)nc2sc3c(c2c1=O)CCC3 the results were hERG protect 25*, KCNQ1 inh inactive, KCNQ1 pot 16*, KCNK3 block inactive, KCNK9 block inactive and Kir21 inh -1.8.
`Cc1nc2ccccc2n1Cc1ccc(Cl)cc1` gave hERG protect -5, KCNQ1 inh 6*, KCNQ1 pot inactive, KCNK3 block inactive, KCNK9 block inactive and Kir21 inh 1.2.
`CCOc1ccccc1OC(=O)CN1C(=O)c2ccccc2C1=O` gave hERG protect -4, KCNQ1 inh inactive, KCNQ1 pot inactive, KCNK3 block inactive, KCNK9 block inactive and Kir21 inh -0.55.
Screening Cc1ccc(S(=O)(=O)N(CC(=O)Nc2cccc(N(C)S(C)(=O)=O)c2)c2ccc(Cl)c(Cl)c2)cc1 returned hERG protect -4, KCNQ1 inh 10*, KCNQ1 pot inactive, KCNK3 block inactive, KCNK9 block inactive and Kir21 inh 1.3.
`Cc1ccc(OCC(=O)N/N=C/c2cc([N+](=O)[O-])ccc2N2CCCCC2)cc1` gave hERG protect -6, KCNQ1 inh inactive, KCNQ1 pot inactive, KCNK3 block inactive, KCNK9 block -7.4* and Kir21 inh 1.5.
Screening COc1ccc(NS(=O)(=O)c2ccc(O)c(C(=O)OCC(=O)NC(C)C3CC4CCC3C4)c2)cc1 (centres undefined) returned hERG protect -9, KCNQ1 inh inactive, KCNQ1 pot inactive, KCNK3 block inactive, KCNK9 block inactive and Kir21 inh 0.01.
For COC(=O)c1sc(NC(=O)c2ccco2)nc1C the results were hERG protect -5, KCNQ1 inh inactive, KCNQ1 pot inactive, KCNK3 block inactive, KCNK9 block inactive and Kir21 inh -1.9.
For O=C(O)Cc1cc(I)c(Oc2ccc(O)c(I)c2)c(I)c1 the results were hERG protect 9.9*, KCNQ1 inh inactive, KCNQ1 pot inactive, KCNK9 block inactive and Kir21 inh -2.5.
Screening Cc1ncc(CN2CCCC(C(=O)Nc3ccc(-c4cccc(F)c4)cc3)C2)n1C (centres undefined) returned hERG protect -20, KCNQ1 inh inactive, KCNQ1 pot inactive, KCNK3 block inactive, KCNK9 block inactive and Kir21 inh -4.3*.
O=C(Nc1nnc(-c2ccc3c(c2)CCCC3)o1)c1ccccc1Cl was read as hERG protect -3, KCNQ1 inh inactive, KCNQ1 pot 12*, KCNK3 block inactive, KCNK9 block inactive and Kir21 inh 0.37.
Screening CC1Cc2ccccc2N1C(=O)Cn1c(=O)oc2cc(S(=O)(=O)N3CCCCC3)ccc21 (centres undefined) returned hERG protect -8, KCNQ1 inh inactive, KCNQ1 pot inactive, KCNK3 block inactive, KCNK9 block -7.2* and Kir21 inh 0.07.
O=C(CCCN1C(=O)/C(=C\c2ccccc2)SC1=S)Nc1cccc(C(=O)O)c1 was read as hERG protect -6, KCNQ1 inh inactive, KCNQ1 pot inactive, KCNK3 block inactive, KCNK9 block inactive and Kir21 inh 1.9.
For COc1ccc(C(CC(=O)c2ccccc2)CC(=O)c2ccccc2)cc1 the results were hERG protect -3, KCNQ1 inh inactive, KCNQ1 pot inactive, KCNK3 block inactive, KCNK9 block -7.1* and Kir21 inh 0.01.
For CC1(C)CC(=O)C2=C(C1)OC1=C(C(=O)CC(C)(C)C1)C2c1ccc(O)c([N+](=O)[O-])c1 the results were hERG protect -7, KCNQ1 inh inactive, KCNQ1 pot inactive, KCNK3 block inactive, KCNK9 block inactive and Kir21 inh 1.8.
`COc1ccccc1NS(=O)(=O)c1ccc2oc(N)nc2c1` gave hERG protect -8, KCNQ1 inh inactive, KCNQ1 pot inactive, KCNK3 block inactive, KCNK9 block inactive and Kir21 inh -4.3*.
For COc1ccc(NC(=O)CN(c2ccc(OC)c(Cl)c2)S(=O)(=O)c2ccccc2)c(OC)c1 the results were hERG protect -1, KCNQ1 inh 6*, KCNQ1 pot inactive, KCNK3 block inactive, KCNK9 block inactive and Kir21 inh -0.25.
CCC(C(=O)NCCC1=CCCCC1)c1ccccc1 (centres undefined) was read as hERG protect -6, KCNQ1 inh inactive, KCNQ1 pot inactive, KCNK3 block inactive, KCNK9 block inactive and Kir21 inh -5.6*.
`CCc1nn2cc(C(=O)c3cc(Cl)ccc3O)cnc2c1-c1ccc(F)cc1` gave hERG protect -10, KCNQ1 inh 8*, KCNQ1 pot inactive, KCNK3 block inactive, KCNK9 block inactive and Kir21 inh -0.43.
Screening CCOC(=O)c1cc2c(=Cc3ccc(N(C)C)cc3)c3ccccc3n2[n+]1C returned KCNK3 block -11*.
Brc1ccc(-c2csc3ncnc(-n4nnc5ccccc54)c23)cc1 was read as hERG protect -6, KCNQ1 inh inactive, KCNQ1 pot inactive, KCNK3 block inactive, KCNK9 block inactive and Kir21 inh -0.87.
Screening COc1ccc(Nc2c3c(nc4ccccc24)CCC3)cc1 returned hERG protect -11, KCNQ1 inh inactive, KCNQ1 pot inactive, KCNK3 block inactive, KCNK9 block inactive and Kir21 inh -12*.
For O=[N+]([O-])c1ccc(Cl)c(/C=N/N2CCN(c3ccccc3)CC2)c1 the results were hERG protect 0, KCNQ1 inh inactive, KCNQ1 pot inactive, KCNK3 block inactive, KCNK9 block -7.8* and Kir21 inh 0.21.
CCOC(=O)C1NC(=O)CC1c1ccccc1 (centres undefined) was read as hERG protect -9, KCNQ1 inh inactive, KCNQ1 pot inactive, KCNK3 block inactive, KCNK9 block inactive and Kir21 inh -0.47.
